The source made the active and inactive calls. No cut-off for these calls is given here.
Experiments:
[1] = tested on: PC-3; assay: Antiproliferative activity against human PC3 cells at 100 uM after 72 hrs by MTT assay; format: functional; details: PC-3, 72 h
How it was run: (§1)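 PC3 prostate cancer cells kept in RPMI 1640 with 10% fetal calf serum at 37 °C, 5% CO₂. Seeded at 1.8 × 10⁴ cells/well, grown 3 days, then serum-starved 24 h to synchronize. Exposed to compounds at 1, 10, 50 and 100 µM (as solubility allows) in <0.1% DMSO for 72 h. Growth read by colorimetric MTT test.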

[2] = tested on: Blood; assay: Induction of profen release in human whole blood at 10 uM after 22 hrs by HPLC; format: functional
How it was run: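 Same blood pool as the COX inhibition runs. Compound incubated 22 h, then the free profen released was measured as a percentage ratio.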

[3] = tested on: PC-3; assay: Antiproliferative activity against human PC3 cells after 72 hrs by MTT assay; format: functional, cell-based; details: PC-3, 72 h; how it was run: as §1
[4] = molecular target: Prostaglandin G/H synthase 1 (Homo sapiens, UniProt P23219); assay: Inhibition of COX1 in human whole blood; format: tissue-based
[5] = molecular target: T1, Prostaglandin G/H synthase 2 (Homo sapiens, UniProt P35354); assay: Inhibition of COX2 in human whole blood; format: tissue-based
T1 sequence (P35354 whole entry): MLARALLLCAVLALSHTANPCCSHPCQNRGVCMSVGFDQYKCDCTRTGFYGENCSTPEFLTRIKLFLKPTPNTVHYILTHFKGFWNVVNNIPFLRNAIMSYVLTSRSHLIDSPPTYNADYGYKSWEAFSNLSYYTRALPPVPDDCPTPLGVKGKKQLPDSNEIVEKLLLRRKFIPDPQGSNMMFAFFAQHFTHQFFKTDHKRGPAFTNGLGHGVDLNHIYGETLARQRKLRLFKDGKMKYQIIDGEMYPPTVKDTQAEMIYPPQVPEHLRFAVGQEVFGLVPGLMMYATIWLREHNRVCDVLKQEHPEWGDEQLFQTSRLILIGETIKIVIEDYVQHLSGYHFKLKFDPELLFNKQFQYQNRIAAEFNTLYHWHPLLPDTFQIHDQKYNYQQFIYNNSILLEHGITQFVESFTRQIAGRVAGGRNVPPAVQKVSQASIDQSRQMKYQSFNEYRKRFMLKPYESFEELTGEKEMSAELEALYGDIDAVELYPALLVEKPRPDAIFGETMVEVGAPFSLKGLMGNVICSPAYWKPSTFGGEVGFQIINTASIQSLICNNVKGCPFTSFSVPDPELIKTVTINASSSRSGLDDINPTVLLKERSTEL

[6] = tested on: Blood; assay: Induction of nitric oxide release in human whole blood after 6 hrs by EPR spectroscopy; format: functional, tissue-based

Sequence of Prostaglandin G/H synthase 1 (P23219 whole entry): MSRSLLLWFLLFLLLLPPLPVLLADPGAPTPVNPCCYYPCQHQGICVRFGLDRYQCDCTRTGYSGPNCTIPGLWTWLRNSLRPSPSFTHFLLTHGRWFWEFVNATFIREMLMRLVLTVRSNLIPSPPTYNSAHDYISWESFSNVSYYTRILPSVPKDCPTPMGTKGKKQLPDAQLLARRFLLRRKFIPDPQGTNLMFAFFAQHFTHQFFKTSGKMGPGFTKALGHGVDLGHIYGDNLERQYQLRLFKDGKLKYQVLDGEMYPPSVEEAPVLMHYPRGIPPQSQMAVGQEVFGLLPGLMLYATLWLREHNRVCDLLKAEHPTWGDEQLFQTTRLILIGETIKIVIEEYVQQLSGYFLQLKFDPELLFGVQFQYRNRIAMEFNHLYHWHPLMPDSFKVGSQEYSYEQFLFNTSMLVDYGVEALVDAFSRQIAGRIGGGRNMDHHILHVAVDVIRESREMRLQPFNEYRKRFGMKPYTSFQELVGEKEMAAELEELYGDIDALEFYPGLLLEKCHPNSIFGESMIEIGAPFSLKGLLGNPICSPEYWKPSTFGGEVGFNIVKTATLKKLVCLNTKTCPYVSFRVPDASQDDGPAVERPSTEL

Row | Compound | inhibition at 100 µM [1] | Activity [2] | IC50 [3] | IC50 [4] | IC50 [5] | Activity [6]
1 | CC(C(=O)O)c1cccc(C(=O)c2ccccc2)c1 (stereo not drawn) [KETOPROFEN] | 0% |  |  |  |  | 
2 | CC(C(=O)O)c1ccc2c(c1)[nH]c1ccc(Cl)cc12 (stereo not drawn) [CARPROFEN] | 5% |  |  |  |  | 
3 | CC(COC(=O)C(C)c1ccc2c(c1)[nH]c1ccc(Cl)cc12)O[N+](=O)[O-] (stereo not drawn) |  | 100% | 48000 nM | 123000 nM | 45000 nM | 
4 | CC(COC(=O)C(C)c1ccc(C(=O)c2cccs2)cc1)O[N+](=O)[O-] (stereo not drawn) | 13% | 86% |  | 570 nM | 4560 nM | 
5 | CC(C(=O)OCC(CO[N+](=O)[O-])O[N+](=O)[O-])c1ccc(C(=O)c2cccs2)cc1 (stereo not drawn) | 33% | 73% |  | 480 nM | 2700 nM | 
6 | CC(COC(=O)C(C)c1cccc(C(=O)c2ccccc2)c1)O[N+](=O)[O-] (stereo not drawn) | 26% | 70% |  | 600 nM | 730 nM | Active
7 | CC(C(=O)O)c1ccc(C(=O)c2cccs2)cc1 (stereo not drawn) [SUPROFEN] | 0% |  |  | 560 nM | 2750 nM | 
8 | CC(C(=O)OCCO[N+](=O)[O-])c1ccc(C(=O)c2cccs2)cc1 (stereo not drawn) | 7% | 46% |  | 580 nM | 5800 nM | 
9 | CC(C(=O)OCCO[N+](=O)[O-])c1ccc2c(c1)[nH]c1ccc(Cl)cc12 (stereo not drawn) |  | 88% | 48000 nM | 110000 nM | 65000 nM | 
10 | CC(C(=O)OCC(CO[N+](=O)[O-])O[N+](=O)[O-])c1cccc(C(=O)c2ccccc2)c1 (stereo not drawn) | 21% | 79% |  | 580 nM | 740 nM | 
11 | CC(C(=O)OCCO[N+](=O)[O-])c1cccc(C(=O)c2ccccc2)c1 (stereo not drawn) | 26% | 73% |  | 450 nM | 770 nM | 

From ChEMBL document CHEMBL1156585, “New NSAIDs-NO hybrid molecules with antiproliferative properties on human prostatic cancer cell lines” (Bioorg Med Chem Lett, 2008)
